Measurements from different studies.
Lines come from different studies, so protocols differ.

Compound	test	system	setting	endpoint	value
CNC(=O)[C@@H](NC(=O)c1cc(OCC2(C)COC2)c(C2CC2)cn1)C(C)(C)C	–	C57BL/6 mouse, plasma	intravenous	clearance	73.8 mL/min/kg
Cc1ncc(C)n2nc(/C=C/c3nc(N4CCCC4)cc(N4CCOCC4)n3)nc12	–	male beagle dog, plasma	oral, 0.3 mg/kg	Cmax	78 nM
NC(=O)[C@@H]1CC(F)(F)CN1C(=O)c1ccc(N2CC(F)(F)C2)c(OCC2CC2)n1	–	C57BL/6 mouse, plasma	intravenous	clearance	28.5 mL/min/kg
CCC[C@@](N)(CO)CCc1ccc(OCCCCCC(C)C)cc1	–	dog, plasma	oral, 20 mg/kg, fasted	Cmax	669 nM
Cl.Cl.O=C(CCN1CCCCC1)c1ccc(-c2ccc(C(=O)CCN3CCCCC3)cc2)cc1	–	Sprague-Dawley rat, plasma	oral, 100 mg/kg	Tmax	45 min
CN[C@H](CC(C)C)C(=O)N[C@H]1C(=O)N[C@@H](CC(N)=O)C(=O)N[C@H]2C(=O)NC3C(=O)N[C@H](C(=O)N[C@H](C(=O)NCCC[N+](C)(C)C)c4cc(O)cc(O)c4-c4cc3ccc4O)[C@H](O)c3ccc(c(Cl)c3)Oc3cc2cc(c3OC2OC(CO)C(O)[C@H](O)[C@@H]2O[C@H]2CC(C)(NCc3ccc(-c4ccc(Cl)cc4)cc3)[C@H](O)[C@H](C)O2)Oc2ccc(cc2Cl)[C@H]1O (stereo partly shown)	–	mouse, plasma	intravenous, 10 mg/kg	clearance	2 mL/min/kg
O=C(Nc1cccnn1)N1CCN([C@@H]2CCOc3cc(C(F)(F)F)ccc32)CC1	–	male Sprague-Dawley rat, plasma	oral, 3 mg/kg	Tmax	40.2 min
C[C@]12CC[C@H](n3ccnc3)CC1=CC[C@@H]1[C@@H]2CC[C@]2(C)C(n3cnc4ccccc43)=CC[C@@H]12.Cl	–	male CD-1 mouse, plasma	intravenous, 1 mg/kg	C0	544 ng/mL
CCN(CC)CCCC[C@H](NC(=O)[C@H](CC(C)C)NC(=O)[C@H](C)NC(=O)[C@H](Cc1ccccc1)NC(=O)c1ccc(C(C)(C)C)cc1)C(=O)N[C@@H](CO)C(=O)OC	–	male Swiss mouse, blood	intravenous, 3 mg/kg	clearance	26.5 mL/min/kg
N=c1c2c(-c3ccccc3)c(-c3ccccc3)n(Cc3ccccc3)c2ncn1[C@H]1CC[C@H](O)CC1	metabolic stability	beagle dog, hepatocytes	1 µM, 4 h	compound remaining	118%
